Data set [1] deals with MRC5. The data set is described as follows: Cytotoxicity was tested on human diploid embryonic lung cell line (MRC-5) (in vitro). The class given is functional.
The test system of data set [2] is Plasmodium falciparum. The data set is described as follows: In vitro antimalarial activity against Plasmodium falciparum FcB1. The class given is functional, organism-based. The procedure, abridged:
(§1)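 Asynchronous P. falciparum FcB1 cultures in human erythrocytes (0.5% parasitemia, 1% hematocrit) were exposed to serial dilutions for 24 h at 37 °C. [3H]-hypoxanthine was then added. Incorporation was compared with drug-free controls, DMSO ≤0.1%. IC50 came from the concentration–response curve, reported as mean ± SD of three experiments.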

Data set [3] can be described thus: Vacuolar accumulation ratio was determined. The class given is functional. The gist of the method:
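Calculated, not measured: Henderson–Hasselbalch-derived equation using predicted pKa values, assuming vacuolar pH 5.0 and external pH 7.4.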

The subject of data set [4] is MRC5. Nature of the data set: Cytotoxicity of compound was tested on human diploid embryonic lung cell line (MRC-5). Type of data set: functional.
The nature of data set [5]: Partition coefficient was determined by dividing the concentration of compound in 1-octanol by concentration in aqueous phase at pH 7.4. The class given is physicochemical. Conditions: 1-octanol/aqueous phase, read-out: Log D7.4.
Data set [6] in a line: Partition coefficient was determined by dividing the concentration of compound in 1-octanol by concentration in aqueous phase at pH 5.0. The class given is physicochemical. The conditions noted are these: 1-octanol/aqueous phase, read-out: Log D5.0.
The test system of data set [7] is Plasmodium falciparum. Nature of the data set: Antimalarial activity against Plasmodium falciparum FcB1. The class given is functional, organism-based. The procedure, abridged: as §1

Consider `Clc1ccc2c(NCCCN3CCN(CCCNCCc4ccccc4)CC3)ccnc2c1`, for which, in the data set with MRC5 [1], the half-maximal cytotoxic concentration (CC50) was 5 µM. In the data set with Plasmodium falciparum [2], this molecule returned an IC50 of 0.0185 µM.

`CCN(CC)CCCC(C)Nc1ccnc2cc(Cl)ccc12` (stereo not drawn) [CHLOROQUINE]: the VAR in data set [3] stood at 53600. This molecule also came in with a CC50 in the data set on MRC5 [4] of 50 µM.

For the molecule `CCCCN(CCCC)CCCN1CCN(CCCNc2ccnc3cc(Cl)ccc23)CC1`, the values for the logD in data set [5] and in data set [6] were 1.92 and -1.75, respectively.

For the molecule `COc1ccc(C(=O)NCCCN2CCN(CCCNc3ccnc4cc(Cl)ccc34)CC2)cc1`, it took 4 µM to reach half-maximal cytotoxicity in the data set with MRC5 [1] (CC50). This molecule came in with an IC50 in the data set with Plasmodium falciparum [2] of 0.0202 µM.

`O=C(NCCCN1CCN(CCCNc2ccnc3cc(Cl)ccc23)CC1)c1cccc(Oc2ccccc2)c1` came in with a CC50 in the data set on MRC5 [1] of 5 µM. In data set [3], the VAR amounted to 29500. The molecule also displayed an IC50 in the data set with Plasmodium falciparum [2] of 0.0208 µM.

On to `Clc1ccc2c(NCCCN3CCN(CCCN(CCc4ccccc4)CCc4ccccc4)CC3)ccnc2c1`, for which, in the data set with MRC5 [1], the 50% cytotoxic concentration (CC50) came to 1 µM. Moreover, in the data set on Plasmodium falciparum [2], the half-maximal inhibitory concentration (IC50) worked out at 0.0262 µM.

As for `O=C(Cc1ccccc1)NCCCN1CCN(CCCNc2ccnc3cc(Cl)ccc23)CC1`, the CC50 in the data set with MRC5 [1] was 4 µM. The same molecule registered a half-maximal inhibitory concentration (IC50) with Plasmodium falciparum [2] of 0.0674 µM.

As for `O=C(NCCCN1CCN(CCCNc2ccnc3cc(Cl)ccc23)CC1)c1ccc([N+](=O)[O-])cc1`, the logD in data set [5] is more than 2.78; in data set [6] it was 0.31.

As for `Clc1ccc2c(NCCCN3CCN(CCCNc4ccnc5cc(Cl)ccc45)CC3)ccnc2c1`, the IC50 with Plasmodium falciparum [7] worked out at 0.023 µM. In the data set with MRC5 [4], the 50% cytotoxic concentration (CC50) is less than 1 µM.

Turning to `O=C(NCCCN1CCN(CCCNc2ccnc3cc(Cl)ccc23)CC1)C1CC1`, the logD is more than 2.78 in data set [5] and -0.23 in data set [6].

In the case of `Clc1ccc2c(NCCCN3CCN(CCCN(CC4CC4)CC4CC4)CC3)ccnc2c1`, the results for the logD in data set [5] and in data set [6] were 1.16 and less than -2.78, respectively.

In the case of `COc1ccc(CN(CCCN2CCN(CCCNc3ccnc4cc(Cl)ccc34)CC2)Cc2ccc(OC)cc2)cc1`, the CC50 with MRC5 [1] is 1 µM. This molecule registered an IC50 in the data set with Plasmodium falciparum [2] of 0.0096 µM.

Consider `CCCC(=O)NCCCN1CCN(CCCNc2ccnc3cc(Cl)ccc23)CC1`, for which, in data set [5], the logD is 1.06.

Turning to `Clc1ccc2c(NCCCN3CCN(CCCNCc4ccnc5ccccc45)CC3)ccnc2c1`, half-maximal cytotoxicity in the data set with MRC5 [1] (CC50) was put at 1.2 µM. For the same molecule, the IC50 in the data set with Plasmodium falciparum [2] worked out at 0.0741 µM.

One may read the CC50 as the concentration at which the toxic effect on the cells reaches its halfway point. Read a low CC50 as harm at low concentration. The term IC50 denotes the point on the concentration scale where inhibition reaches its midpoint.

(Values after ChEMBL document CHEMBL1136806, “Synthesis and in vitro and in vivo antimalarial activity of N1-(7-chloro-4-quinolyl)-1,4-bis(3-aminopropyl)piperazine derivatives” (J Med Chem, 2003).)
